Source: ChEMBL document CHEMBL2169806, “Design, synthesis, and pharmacological evaluation of N-acylhydrazones and novel conformationally constrained compounds as selective and potent orally active phosphodiesterase-4 inhibitors” (J Med Chem, 2012)

Tested on: not listed separately
Test: Inhibition of bovine PDE3 using [3H]cAMP as substrate
Design: species or system Bos taurus
Conditions: not given
Compound `COc1ccc(/C=N/N(C)C(=O)c2ccc(Cl)cc2)cc1OC` has an IC50 of 6700 nM. With `COc1ccc(/C=N/N(C)C(=O)c2ccccc2)cc1OC` the IC50 was 19600 nM. With `COc1ccc(/C=N/N(C)C(=O)c2ccccc2OC)cc1OC` the IC50 was 6200 nM. With `COc1ccc(/C=N/N(C)C(=O)c2ccc(OC)c(OC)c2)cc1OC` the IC50 was 18800 nM.

Tested on: PBMC
Test: Antiinflammatory activity in human PBMC assessed as inhibition of LPS-induced TNFalpha production at 10 uM after 24 hrs by ELISA relative to control
Assay type: functional
Conditions: not given
`COc1ccc(/C=N/N(C)C(=O)c2ccc(Cl)cc2)cc1OC` showed an inhibition at 10 µM of 88%. Compound `COc1ccc(/C=N/N(C)C(=O)c2ccccc2)cc1OC` has an inhibition at 10 µM of 91%. `COc1ccc(/C=N/N(C)C(=O)c2ccccc2OC)cc1OC` showed an inhibition at 10 µM of 80%. `COc1ccc(/C=N/N(C)C(=O)c2ccc(OC)c(OC)c2)cc1OC` showed an inhibition at 10 µM of 92%.

Target: T1, cGMP-dependent 3',5'-cyclic phosphodiesterase (Homo sapiens, UniProt O00408)
T1 sequence (O00408 whole entry): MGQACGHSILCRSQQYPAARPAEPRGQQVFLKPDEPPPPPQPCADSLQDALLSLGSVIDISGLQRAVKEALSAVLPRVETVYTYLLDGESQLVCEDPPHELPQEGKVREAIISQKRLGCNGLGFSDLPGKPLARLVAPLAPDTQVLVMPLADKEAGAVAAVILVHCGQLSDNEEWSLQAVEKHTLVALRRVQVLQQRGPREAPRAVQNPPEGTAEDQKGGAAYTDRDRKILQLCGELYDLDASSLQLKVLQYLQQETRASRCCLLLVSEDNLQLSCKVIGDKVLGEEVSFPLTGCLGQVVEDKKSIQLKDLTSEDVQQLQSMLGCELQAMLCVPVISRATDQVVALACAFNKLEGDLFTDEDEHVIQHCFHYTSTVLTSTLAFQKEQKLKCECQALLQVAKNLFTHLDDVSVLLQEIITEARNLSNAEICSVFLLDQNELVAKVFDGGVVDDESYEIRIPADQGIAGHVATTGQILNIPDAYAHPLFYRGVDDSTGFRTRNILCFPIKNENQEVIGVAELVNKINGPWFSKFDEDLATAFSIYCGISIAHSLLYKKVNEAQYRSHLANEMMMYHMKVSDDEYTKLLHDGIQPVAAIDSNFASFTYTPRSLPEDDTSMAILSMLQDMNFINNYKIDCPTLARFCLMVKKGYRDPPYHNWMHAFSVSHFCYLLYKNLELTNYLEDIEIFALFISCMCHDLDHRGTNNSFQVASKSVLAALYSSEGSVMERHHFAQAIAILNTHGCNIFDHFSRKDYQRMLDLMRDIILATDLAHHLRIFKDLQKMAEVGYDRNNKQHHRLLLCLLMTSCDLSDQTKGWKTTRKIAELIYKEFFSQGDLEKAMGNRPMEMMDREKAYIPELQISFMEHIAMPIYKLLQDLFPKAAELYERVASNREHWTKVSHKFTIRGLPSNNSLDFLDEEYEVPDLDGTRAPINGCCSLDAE
Test: Inhibition of human PDE2 using [3H]cAMP as substrate
Conditions: not given
In the case of `COc1ccc(/C=N/N(C)C(=O)c2ccccc2OC)cc1OC`, the IC50 is reported as 16800 nM.

Target: T1, cGMP-dependent 3',5'-cyclic phosphodiesterase
Test: Inhibition of human PDE2 using [3H]cAMP as substrate at 10 uM
Conditions: not given
In the case of `COc1ccc(/C=N/N(C)C(=O)c2ccc(Cl)cc2)cc1OC`, the inhibition is reported as 26.6%. `COc1ccc(/C=N/N(C)C(=O)c2ccccc2)cc1OC` showed an inhibition of 23.5%. With `COc1ccc(/C=N/N(C)C(=O)c2ccc(OC)c(OC)c2)cc1OC` the inhibition was 40.8%.

Tested on: Mus musculus
Test: Antiinflammatory activity in A/J mouse assessed as inhibition of leukocyte accumulation in bronchoalveolar space at 100 umol/kg, po administered 1 hr prior to LPS-challenge measured after 18 hrs relative to vehicle-treated control
Assay type: functional
Conditions: Lung
In the case of `COc1ccc(/C=N/N(C)C(=O)c2ccc(Cl)cc2)cc1OC`, the inhibition in vivo at 100 µmol/kg is reported as 69%. `COc1ccc(/C=N/N(C)C(=O)c2ccccc2)cc1OC` showed an inhibition in vivo at 100 µmol/kg of 73%. For `COc1ccc(/C=N/N(C)C(=O)c2ccccc2OC)cc1OC`, the inhibition in vivo at 100 µmol/kg was 52%. `COc1ccc(/C=N/N(C)C(=O)c2ccc(OC)c(OC)c2)cc1OC` gave an inhibition in vivo at 100 µmol/kg of 53%.

Tested on: not listed separately
Test: Inhibition of PDE6 at 10 uM
Conditions: not given
For `COc1ccc(/C=N/N(C)C(=O)c2ccc(Cl)cc2)cc1OC`, the inhibition was 34%. Compound `COc1ccc(/C=N/N(C)C(=O)c2ccccc2)cc1OC` has an inhibition of 31.2%. Work on `COc1ccc(/C=N/N(C)C(=O)c2ccccc2OC)cc1OC` yielded an inhibition of 11%.

Species: Bos taurus
Test: Inhibition of bovine PDE1 using [3H]cAMP as substrate at 10 uM
Conditions: not given
In the case of `COc1ccc(/C=N/N(C)C(=O)c2ccc(Cl)cc2)cc1OC`, the inhibition is reported as 17.7%. Work on `COc1ccc(/C=N/N(C)C(=O)c2ccccc2)cc1OC` yielded an inhibition of 6%. For `COc1ccc(/C=N/N(C)C(=O)c2ccccc2OC)cc1OC`, the inhibition was 11%. `COc1ccc(/C=N/N(C)C(=O)c2ccc(OC)c(OC)c2)cc1OC` gave an inhibition of 38.7%.

Tested on: not listed separately
Test: Inhibition of bovine PDE4 using [3H]cAMP as substrate
Design: species or system Bos taurus
Conditions: not given
For `COc1ccc(/C=N/N(C)C(=O)c2ccc(Cl)cc2)cc1OC`, the IC50 was 150 nM. With `COc1ccc(/C=N/N(C)C(=O)c2ccccc2OC)cc1OC` the IC50 was 210 nM. `COc1ccc(/C=N/N(C)C(=O)c2ccc(OC)c(OC)c2)cc1OC` showed an IC50 of 300 nM.

Target: 3',5'-cyclic-AMP phosphodiesterase 4D (Homo sapiens, UniProt Q08499)
Sequence (Q08499 whole entry): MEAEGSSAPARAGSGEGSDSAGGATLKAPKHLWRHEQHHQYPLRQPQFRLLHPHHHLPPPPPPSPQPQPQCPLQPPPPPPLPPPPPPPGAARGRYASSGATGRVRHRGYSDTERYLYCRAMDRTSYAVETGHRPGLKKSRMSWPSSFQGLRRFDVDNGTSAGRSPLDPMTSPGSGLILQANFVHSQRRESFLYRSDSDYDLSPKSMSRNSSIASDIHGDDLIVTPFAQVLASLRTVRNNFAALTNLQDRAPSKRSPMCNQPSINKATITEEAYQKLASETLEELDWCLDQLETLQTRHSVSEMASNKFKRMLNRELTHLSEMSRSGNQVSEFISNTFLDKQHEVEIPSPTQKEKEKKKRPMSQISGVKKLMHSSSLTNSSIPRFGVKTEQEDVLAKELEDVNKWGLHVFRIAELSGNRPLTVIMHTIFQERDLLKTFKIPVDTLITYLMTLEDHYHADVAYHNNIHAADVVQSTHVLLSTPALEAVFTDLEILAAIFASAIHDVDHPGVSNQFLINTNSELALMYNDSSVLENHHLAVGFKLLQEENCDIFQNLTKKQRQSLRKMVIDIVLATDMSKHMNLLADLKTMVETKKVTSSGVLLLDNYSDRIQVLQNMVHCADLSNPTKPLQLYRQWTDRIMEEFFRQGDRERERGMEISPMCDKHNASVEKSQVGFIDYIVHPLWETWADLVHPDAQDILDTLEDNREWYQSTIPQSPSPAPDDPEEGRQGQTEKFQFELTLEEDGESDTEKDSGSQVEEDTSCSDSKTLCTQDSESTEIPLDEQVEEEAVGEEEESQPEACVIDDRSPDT
Test: Inhibition of human recombinant PDE4D
Conditions: not given
`COc1ccc(/C=N/N(C)C(=O)c2ccccc2)cc1OC` showed an IC50 of 140 nM.

Tested on: Mus musculus
Test: Antiinflammatory activity in A/J mouse lung assessed as inhibition of LPS-induced TNFalpha production at 100 umol/kg, po administered 1 hr prior to LPS-challenge measured after 18 hrs relative to vehicle-treated control
Assay type: functional
Conditions: not given
Work on `COc1ccc(/C=N/N(C)C(=O)c2ccc(Cl)cc2)cc1OC` yielded an inhibition in vivo at 100 µmol/kg of 54%. Compound `COc1ccc(/C=N/N(C)C(=O)c2ccccc2)cc1OC` has an inhibition in vivo at 100 µmol/kg of 46%. `COc1ccc(/C=N/N(C)C(=O)c2ccccc2OC)cc1OC` gave an inhibition in vivo at 100 µmol/kg of 100%. In the case of `COc1ccc(/C=N/N(C)C(=O)c2ccc(OC)c(OC)c2)cc1OC`, the inhibition in vivo at 100 µmol/kg is reported as 74%.

Tested on: Mus musculus
Test: Antiinflammatory activity in A/J mouse lung assessed as inhibition of LPS-induced IL6 production at 100 umol/kg, po administered 1 hr prior to LPS-challenge measured after 18 hrs relative to vehicle-treated control
Assay type: functional
Conditions: not given
Work on `COc1ccc(/C=N/N(C)C(=O)c2ccc(Cl)cc2)cc1OC` yielded an inhibition in vivo at 100 µmol/kg of 59%. In the case of `COc1ccc(/C=N/N(C)C(=O)c2ccccc2)cc1OC`, the inhibition in vivo at 100 µmol/kg is reported as 53%. `COc1ccc(/C=N/N(C)C(=O)c2ccccc2OC)cc1OC` showed an inhibition in vivo at 100 µmol/kg of 99%. For `COc1ccc(/C=N/N(C)C(=O)c2ccc(OC)c(OC)c2)cc1OC`, the inhibition in vivo at 100 µmol/kg was 65%.

Tested on: PBMC
Test: Antiinflammatory activity in human PBMC assessed as inhibition of LPS-induced TNFalpha production after 24 hrs by ELISA
Assay type: functional, cell-based
Conditions: not given
`COc1ccc(/C=N/N(C)C(=O)c2ccc(Cl)cc2)cc1OC` gave an EC50 of 1030 nM. Work on `COc1ccc(/C=N/N(C)C(=O)c2ccccc2)cc1OC` yielded an EC50 of 1750 nM. In the case of `COc1ccc(/C=N/N(C)C(=O)c2ccccc2OC)cc1OC`, the EC50 is reported as 1590 nM. For `COc1ccc(/C=N/N(C)C(=O)c2ccc(OC)c(OC)c2)cc1OC`, the EC50 was 1180 nM.

Tested on: Mus musculus
Test: Antiinflammatory activity in A/J mouse assessed as inhibition of LPS-induced airway elastance provoked by methacholine at 100 umol/kg, po administered 1 hr prior to LPS-challenge measured after 18 hrs relative to vehicle-treated control
Assay type: functional
Conditions: not given
Compound `COc1ccc(/C=N/N(C)C(=O)c2ccc(Cl)cc2)cc1OC` has an inhibition in vivo at 100 µmol/kg of 72%. In the case of `COc1ccc(/C=N/N(C)C(=O)c2ccccc2)cc1OC`, the inhibition in vivo at 100 µmol/kg is reported as 51%. For `COc1ccc(/C=N/N(C)C(=O)c2ccccc2OC)cc1OC`, the inhibition in vivo at 100 µmol/kg was 59%. `COc1ccc(/C=N/N(C)C(=O)c2ccc(OC)c(OC)c2)cc1OC` showed an inhibition in vivo at 100 µmol/kg of 79%.

Tested on: not listed separately
Test: Inhibition of PDE6
Conditions: not given
In the case of `COc1ccc(/C=N/N(C)C(=O)c2ccc(OC)c(OC)c2)cc1OC`, the IC50 is reported as 17600 nM.

Species: Bos taurus
Test: Inhibition of bovine PDE4 using [3H]cAMP as substrate at 10 uM
Conditions: not given
Procedure, shortened: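 Enzyme was PDE4 isolated from the media layer of bovine aorta, run in the two-step activity assay at 1 μM cAMP.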
Compound `COc1ccc(/C=N/N(C)C(=O)c2ccc(Cl)cc2)cc1OC` has an inhibition of 97%. In the case of `COc1ccc(/C=N/N(C)C(=O)c2ccccc2)cc1OC`, the inhibition is reported as 97.1%. `COc1ccc(/C=N/N(C)C(=O)c2ccccc2OC)cc1OC` gave an inhibition of 97.8%. Work on `COc1ccc(/C=N/N(C)C(=O)c2ccc(OC)c(OC)c2)cc1OC` yielded an inhibition of 95.8%.

Tested on: Mus musculus
Test: Antiinflammatory activity in A/J mouse assessed as inhibition of neutrophil accumulation in bronchoalveolar space at 100 umol/kg, po administered 1 hr prior to LPS-challenge measured after 18 hrs relative to vehicle-treated control
Assay type: functional
Conditions: Lung
`COc1ccc(/C=N/N(C)C(=O)c2ccc(Cl)cc2)cc1OC` showed an inhibition in vivo at 100 µmol/kg of 54%. Compound `COc1ccc(/C=N/N(C)C(=O)c2ccccc2)cc1OC` has an inhibition in vivo at 100 µmol/kg of 68%. For `COc1ccc(/C=N/N(C)C(=O)c2ccccc2OC)cc1OC`, the inhibition in vivo at 100 µmol/kg was 53%. In the case of `COc1ccc(/C=N/N(C)C(=O)c2ccc(OC)c(OC)c2)cc1OC`, the inhibition in vivo at 100 µmol/kg is reported as 50%.

Tested on: Mus musculus
Test: Antiinflammatory activity in A/J mouse assessed as inhibition of LPS-induced airway resistance provoked by methacholine at 100 umol/kg, po administered 1 hr prior to LPS-challenge measured after 18 hrs relative to vehicle-treated control
Assay type: functional
Conditions: not given
Work on `COc1ccc(/C=N/N(C)C(=O)c2ccc(Cl)cc2)cc1OC` yielded an inhibition in vivo at 100 µmol/kg of 33%. For `COc1ccc(/C=N/N(C)C(=O)c2ccccc2)cc1OC`, the inhibition in vivo at 100 µmol/kg was 58%. With `COc1ccc(/C=N/N(C)C(=O)c2ccccc2OC)cc1OC` the inhibition in vivo at 100 µmol/kg was 61%. `COc1ccc(/C=N/N(C)C(=O)c2ccc(OC)c(OC)c2)cc1OC` gave an inhibition in vivo at 100 µmol/kg of 92%.

Species: Bos taurus
Test: Inhibition of bovine PDE5 using […] as substrate at 10 uM
Conditions: not given
`COc1ccc(/C=N/N(C)C(=O)c2ccc(Cl)cc2)cc1OC` showed an inhibition of 27.5%. For `COc1ccc(/C=N/N(C)C(=O)c2ccccc2)cc1OC`, the inhibition was 22.3%. `COc1ccc(/C=N/N(C)C(=O)c2ccccc2OC)cc1OC` showed an inhibition of 13.9%. With `COc1ccc(/C=N/N(C)C(=O)c2ccc(OC)c(OC)c2)cc1OC` the inhibition was 30.9%.
